Reference: ChEMBL document CHEMBL3272249, “Esters of N-tert-butylarterenol. Long-acting new bronchodilators with reduced cardiac effects” (J Med Chem, 1976)

Key:
[1] = test system: Canis familiaris; test: Cardiotoxicity in spontaneously respiring dog assessed as degree of increase in heart rate at 20 to 40 mg/kg, iv relative to control; type: toxicity, organism-based, Canis lupus familiaris; set-up: dose 20-40 mg/kg, route intravenous; conditions: in vivo
How it was run: (§1)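 Anesthetized, spontaneously respiring dogs. Heart rate was taken from a lead II EKG, and blood pressure from the right femoral artery by transducer. The increase in heart rate (beats/min) was scored on a graded scale with more than 4 dogs per dose, and its duration was recorded. Drugs were dissolved fresh in distilled water, diluted in physiological saline and kept on ice.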

[2] = test system: Canis familiaris; test: Cardiotoxicity in spontaneously respiring dog assessed as degree of increase in heart rate at 160 mg/kg, id relative to control; type: toxicity, organism-based, Canis lupus familiaris; set-up: dose 160 mg/kg, route intraduodenal; conditions: in vivo, other; how it was run: as §1
[3] = test system: Canis familiaris; test: Cardiotoxicity in spontaneously respiring dog assessed as degree of increase in heart rate at 250 to 1000 mg/kg, it relative to control; type: toxicity, organism-based, Canis lupus familiaris; set-up: dose 250-1000 mg/kg, route endotracheal; conditions: in vivo, inhaled_or_intranasal; how it was run: as §1
[4] = test system: Canis familiaris; test: Cardiotoxicity in spontaneously respiring dog assessed as time of increase in heart rate at 20 to 40 mg/kg, iv relative to control; type: toxicity, organism-based, Canis lupus familiaris; set-up: dose 20-40 mg/kg, route intravenous; conditions: in vivo; how it was run: as §1
[5] = test system: Canis familiaris; test: Cardiotoxicity in spontaneously respiring dog assessed as time of increase in heart rate at 160 mg/kg, id relative to control; type: toxicity, organism-based, Canis lupus familiaris; set-up: dose 160 mg/kg, route intraduodenal; conditions: in vivo, other; how it was run: as §1
[6] = test system: Canis familiaris; test: Cardiotoxicity in spontaneously respiring dog assessed as time of increase in heart rate at 250 to 1000 mg/kg, it relative to control; type: toxicity, organism-based, Canis lupus familiaris; set-up: dose 250-1000 mg/kg, route endotracheal; conditions: in vivo, inhaled_or_intranasal; how it was run: as §1
[7] = test system: Canis familiaris; test: Bronchodilator activity in dog assessed as time of inhibition of carbachol or histamine-induced bronchoconstriction at 20 to 40 mg/kg, iv relative to control; type: functional, Canis lupus familiaris; conditions: dose mg/kg 20-40
How it was run: (§2)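 Dog airway model: anesthetized, cannulated via a nonbreathing valve, with airway pressure changes recorded after iv carbachol (2–4 μg/kg) or histamine diphosphate (20–50 μg/kg) challenge, each agonist in different animals. Compounds were given iv, intraduodenally or intratracheally from fresh aqueous stocks diluted in saline. Duration (h) of inhibition of induced bronchoconstriction was followed, and the two agonist datasets were pooled.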

[8] = test system: Canis familiaris; test: Bronchodilator activity in dog assessed as time of inhibition of carbachol or histamine-induced bronchoconstriction at 160 mg/kg, id relative to control; type: functional, Canis lupus familiaris; conditions: route intraduodenal; how it was run: as §2
[9] = test system: Canis familiaris; test: Bronchodilator activity in dog assessed as time of inhibition of carbachol or histamine-induced bronchoconstriction at 250 to 1000 mg/kg, it relative to control; type: functional, Canis lupus familiaris; conditions: dose mg/kg 250-1000; route endotracheal; how it was run: as §2
[10] = test system: Canis familiaris; test: Bronchodilator activity in dog assessed as degree of inhibition of carbachol or histamine-induced bronchoconstriction at 20 to 40 mg/kg, iv relative to control; type: functional, Canis lupus familiaris; conditions: dose mg/kg 20-40
How it was run: (§3)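 Anesthetized dogs, trachea cannulated with a nonbreathing valve. Bronchoconstriction induced by iv carbachol (2–4 μg/kg) or histamine diphosphate (20–50 μg/kg) in separate animals, and airway pressure recorded by transducer. Drug stocks were made fresh in distilled water, diluted in saline and kept on ice. Read-out was percent inhibition of control constriction, averaged over at least three dogs per dose at the higher dose. Carbachol and histamine data were combined.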

[11] = test system: Canis familiaris; test: Bronchodilator activity in dog assessed as degree of inhibition of carbachol or histamine-induced bronchoconstriction at 160 mg/kg, id relative to control; type: functional; conditions: Canis lupus familiaris, route intraduodenal; how it was run: as §3
[12] = test system: Canis familiaris; test: Bronchodilator activity in dog assessed as degree of inhibition of carbachol or histamine-induced bronchoconstriction at 250 to 1000 mg/kg, it relative to control; type: functional, Canis lupus familiaris; conditions: dose mg/kg 250-1000; route endotracheal; how it was run: as §3

## COc1ccc(C(=O)Oc2ccc([C@@H](O)CNC(C)(C)C)cc2OC(C)=O)cc1.CS(=O)(=O)O
[1]
  Activity: 20%
[2]
  Activity: 20%
[3]
  Activity: 5%
[4]
  Time: 2 h
[5]
  Time: < 3 h
[6]
  Time: < 1 h
[7]
  Time: >4 h
[8]
  Time: >5 h
[9]
  Time: >6 h
[10]
  inhibition (INH): >70%
[11]
  inhibition in vivo at 160 mg/kg: > 70%
[12]
  inhibition (INH): >70%
